In ChEMBL document CHEMBL1158173, “Carbodithioic acid esters of fluoxetine, a novel class of dual-function spermicides” (2008) one finds Activity, MIC and MEC data, which are given here for six compounds.

Common to all, as to assay type: functional
One assay has as its system Sperm. The assay can be described thus: (§1) Spermicidal activity in liquefied human semen assessed as drug level required to kill 100% sperm in 20 seconds.
Assay [1] has as its system Candida albicans. Briefly: Antifungal activity against Candida albicans after 48 hrs by broth microdilution technique. For orientation: Broth dilution looks for growth in wells or tubes with falling amounts of substance.
For a further assay, the system named is Cryptococcus neoformans. Briefly: Antifungal activity against Cryptococcus neoformans after 48 hrs by broth microdilution technique.
Another assay has as its system Sporothrix schenckii. The assay can be described thus: Antifungal activity against Sporothrix schenckii after 48 hrs by broth microdilution technique.
Assay [2] has as its system Trichophyton mentagrophytes. The assay can be described thus: Antifungal activity against Trichophyton mentagrophytes after 48 hrs by broth microdilution technique.
In the next assay the test system is Aspergillus fumigatus. Briefly: Antifungal activity against Aspergillus fumigatus after 48 hrs by broth microdilution technique.
Assay [3] deals with Candida parapsilosis. Briefly: (§2) Antifungal activity against Candida parapsilosis ATCC 22019 after 48 hrs by broth microdilution technique.
For the next assay, the system named is Trichomonas vaginalis. Briefly: Antitrichomonas activity against Trichomonas vaginalis after 48 hrs by trypan blue staining. An outline of the steps: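 Trichomonas vaginalis was grown in TYM medium and used in log phase, one day after routine subculture. Compounds in DMSO stock were serially diluted in TYM medium, with DMSO/TYM as vehicle control. Wells received 5 × 10³ trophozoites and were incubated anaerobically at 37 °C. Viability was scored daily by trypan blue and cell counts, and MIC was read at 48 h. Finer dilutions were then retested, and the final MIC was taken from a concentration versus viable-trophozoite-number curve.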

The nature of assay [4]: as §1.
Assay [5] relates to Candida albicans. Briefly: Antifungal activity against Candida albicans MTCC 183 after 48 hrs by broth microdilution technique. The following applies: MTCC 183, 48 h.
Assay [6] deals with Candida albicans. The assay can be described thus: Antifungal activity against Candida albicans MTCC 1346 after 48 hrs by broth microdilution technique. The note with it: MTCC 1346, 48 h.
Assay [7] relates to Candida albicans. The assay can be described thus: Antifungal activity against Candida albicans ATCC 10231 after 48 hrs by broth microdilution technique. The following applies: ATCC 10231, 48 h.
The next assay relates to Pichia kudriavzevii. Briefly: Antifungal activity against Candida krusei ATCC 6258 after 48 hrs by broth microdilution technique. The note with it: ATCC 6258, 48 h.
Assay [8] concerns Candida parapsilosis. The assay is described as §2. The note with it: Lodderomyces parapsilosis, ATCC 22019, 48 h.
For assay [9], the system named is Candida albicans. Briefly: Antifungal activity against Candida albicans ATCC 10453 after 48 hrs by broth microdilution technique. The note with it: ATCC 10453, 48 h.
Assay [10] deals with Candida albicans. Briefly: Antifungal activity against Candida albicans ATCC 6019 after 48 hrs by broth microdilution technique. The note with it: ATCC 6019, 48 h.
Assay [11] concerns Candida albicans. Briefly: Antifungal activity against Candida albicans ATCC 66027 after 48 hrs by broth microdilution technique. The note with it: ATCC 66027, 48 h.

Molecules are shown by their SMILES. Values after ≈ are worked out from the molar mass of the structure shown. Active and inactive are the calls of the source. No cut-off for these calls is given here.

Broadly, the MIC is the least concentration at which growth counts as inhibited. On to `Cc1ncc([N+](=O)[O-])n1CCO` [METRONIDAZOLE], for which the outcome (with Sperm; in the assay on Candida albicans [1]; with Cryptococcus neoformans; with Sporothrix schenckii; in [2]; in the assay with Aspergillus fumigatus) was inactive. In addition, in the assay on Candida parapsilosis [3], the outcome was inactive. In addition, in the assay with Trichomonas vaginalis, the MIC is 0.54 µg/mL (≈ 3.16 µM).

Regarding `CN(CCC(Oc1ccc(C(F)(F)F)cc1)c1ccccc1)C(=S)SCCN1CCCC1` (centres undefined), in assay [4], the MEC was found to be 0.05%. Moreover, the MIC was found to be 6.25 µg/mL (≈ 12.9 µM) with Candida albicans [1]; 3.12 µg/mL (≈ 6.46 µM) in the assay with Cryptococcus neoformans; 25 µg/mL (≈ 51.8 µM) against Sporothrix schenckii; 12.5 µg/mL (≈ 25.9 µM) in assay [2]; 12.5 µg/mL (≈ 25.9 µM) against Aspergillus fumigatus; 3.12 µg/mL (≈ 6.46 µM) against Candida parapsilosis [3] (Lodderomyces parapsilosis, ATCC 22019, 48 h). Moreover, the MIC against Trichomonas vaginalis was determined as 14 µg/mL (≈ 29 µM); against Candida albicans [5], 3.12 µg/mL (≈ 6.47 µM); in the assay with Candida albicans [6], 6.25 µg/mL (≈ 12.9 µM); in the assay with Candida albicans [7] it was 6.25 µg/mL (≈ 12.9 µM); in the assay with Pichia kudriavzevii it was 6.25 µg/mL (≈ 12.9 µM); against Candida parapsilosis [8], 3.12 µg/mL (≈ 6.47 µM). The MIC in the assay with Candida albicans [9], in the assay with Candida albicans [10] and against Candida albicans [11] was 6.25 µg/mL (≈ 12.9 µM) in each case.

As for `CN(CCC(Oc1ccc(C(F)(F)F)cc1)c1ccccc1)CC(O)CSC(=S)N(C)Cc1ccccc1` (centres undefined), the outcome (with Sperm; with Candida albicans [1]; in the assay with Cryptococcus neoformans; with Sporothrix schenckii; in assay [2]; in the assay with Aspergillus fumigatus) was inactive. For the same compound, in the assay with Candida parapsilosis [3], the outcome was inactive.

For `CN(CCC(Oc1ccc(C(F)(F)F)cc1)c1ccccc1)C(=S)SCCN1CCOCC1` (centres undefined), the outcome (in the assay on Sperm; with Candida albicans [1]; in the assay with Cryptococcus neoformans; with Sporothrix schenckii; in assay [2]; in the assay on Aspergillus fumigatus) was inactive. Moreover, the result in the assay with Candida parapsilosis [3] was inactive.

For the compound `OC(Cn1cncn1)(Cn1cncn1)c1ccc(F)cc1F` [FLUCONAZOLE], the MIC against Candida albicans [1] turned out to be 0.5 µg/mL (≈ 1.63 µM); against Candida albicans [5] it was 0.5 µg/mL (≈ 1.63 µM); in the assay with Candida albicans [6] it was 2 µg/mL (≈ 6.53 µM); in the assay with Candida albicans [7], 1 µg/mL (≈ 3.27 µM); against Pichia kudriavzevii it was 4 µg/mL (≈ 13.1 µM); against Candida parapsilosis [8] it was 1 µg/mL (≈ 3.27 µM). Further, the MIC was found to be 1 µg/mL (≈ 3.27 µM) with Candida albicans [9], 0.25 µg/mL (≈ 0.816 µM) in the assay with Candida albicans [10] and 0.25 µg/mL (≈ 0.816 µM) in the assay on Candida albicans [11].

Turning to `CN(CCC(Oc1ccc(C(F)(F)F)cc1)c1ccccc1)CC(O)CSC(=S)N1CCCCCC1` (centres undefined), the outcome (with Sperm; with Candida albicans [1]; with Cryptococcus neoformans; in the assay with Sporothrix schenckii; in assay [2]; in the assay on Aspergillus fumigatus) was inactive. Also, the outcome in the assay with Candida parapsilosis [3] was inactive.
